Measurements taken from ChEMBL document CHEMBL4699593, “Identification of 2,4-Disubstituted Imidazopyridines as Hemozoin Formation Inhibitors with Fast-Killing Kinetics and In Vivo Efficacy in the Plasmodium falciparum NSG Mouse Model” (J Med Chem, 2020).
Values after ≈ are worked out from the molar mass of the structure shown.

How the values were obtained:
Plasmodium falciparum [1] = assay: Antiplasmodial activity against multidrug-sensitive asexual blood stage Plasmodium falciparum NF54 strain assessed as reduction in parasite growth after 72 hrs by NBT reagent based LDH assay; assay type: functional, organism-based; conditions: NF54, 72 h
Plasmodium falciparum [2] = assay: Antiplasmodial activity against multidrug-resistant asexual blood stage Plasmodium falciparum K1 strain assessed as reduction in parasite growth after 72 hrs by NBT reagent based LDH assay; assay type: functional, organism-based; conditions: K1, 72 h
Method in brief: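 Asexual blood-stage K1 (multidrug-resistant) parasites were read out by the parasite lactate dehydrogenase (pLDH) assay. […] Most individual values varied less than 2× (maximum 3×).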

[3] = Aqueous solubility of compound in phosphate buffer saline at pH 6.5 incubated for 20 hrs under shaking condition by shake-flask method based HPLC-DAD analysis; assay type: physicochemical; conditions: phosphate buffered saline
Method in brief: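 Equilibrium aqueous solubility was measured at pH 6.5 using a miniaturized shake-flask method.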

CHO = assay: Cytotoxicity against CHO cells assessed as reduction in cell viability by MTT assay; assay type: cell-based, Cricetulus griseus; conditions: chinese hamster
Method in brief: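 Cytotoxicity was measured in Chinese hamster ovary (CHO) cells and reported as CC50. The selectivity index is CC50 divided by NF54 IC50.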

[4] = biological target: Voltage-gated inwardly rectifying potassium channel KCNH2 (Homo sapiens, UniProt Q12809); assay: Inhibition of human ERG by patch clamp method
Chain of Voltage-gated inwardly rectifying potassium channel KCNH2 (Q12809 whole entry): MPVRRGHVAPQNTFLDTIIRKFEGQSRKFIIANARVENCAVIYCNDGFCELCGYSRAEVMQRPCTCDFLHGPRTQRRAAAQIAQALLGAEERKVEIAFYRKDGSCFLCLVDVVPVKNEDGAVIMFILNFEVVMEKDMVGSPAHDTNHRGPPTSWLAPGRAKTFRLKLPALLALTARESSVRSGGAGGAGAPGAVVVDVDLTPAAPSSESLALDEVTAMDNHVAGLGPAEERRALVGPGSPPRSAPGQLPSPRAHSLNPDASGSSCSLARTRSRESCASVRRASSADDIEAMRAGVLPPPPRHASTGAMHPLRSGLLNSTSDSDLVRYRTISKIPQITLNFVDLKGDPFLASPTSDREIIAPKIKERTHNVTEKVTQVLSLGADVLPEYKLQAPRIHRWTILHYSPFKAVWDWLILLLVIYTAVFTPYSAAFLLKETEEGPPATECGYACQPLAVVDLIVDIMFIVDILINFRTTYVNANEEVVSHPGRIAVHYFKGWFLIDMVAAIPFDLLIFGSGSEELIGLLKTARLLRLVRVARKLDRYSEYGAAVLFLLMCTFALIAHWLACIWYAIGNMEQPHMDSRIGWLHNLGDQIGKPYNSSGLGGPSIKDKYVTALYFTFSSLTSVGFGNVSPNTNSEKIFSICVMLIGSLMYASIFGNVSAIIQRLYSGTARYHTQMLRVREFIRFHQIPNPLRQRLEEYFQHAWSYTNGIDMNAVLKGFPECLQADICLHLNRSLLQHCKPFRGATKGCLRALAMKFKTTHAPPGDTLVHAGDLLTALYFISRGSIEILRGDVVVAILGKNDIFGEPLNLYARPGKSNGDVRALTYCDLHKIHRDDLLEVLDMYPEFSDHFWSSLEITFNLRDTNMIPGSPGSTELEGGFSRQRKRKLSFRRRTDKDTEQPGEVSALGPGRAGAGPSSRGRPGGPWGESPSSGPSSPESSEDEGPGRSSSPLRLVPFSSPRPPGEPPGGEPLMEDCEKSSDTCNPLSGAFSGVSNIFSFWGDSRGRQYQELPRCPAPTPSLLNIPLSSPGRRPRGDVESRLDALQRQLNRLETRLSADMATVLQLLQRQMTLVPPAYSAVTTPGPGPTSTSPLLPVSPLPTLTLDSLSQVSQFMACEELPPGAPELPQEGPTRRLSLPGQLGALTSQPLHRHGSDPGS

[5] = Cmax in Balb/C mouse at 2 mg/kg, iv by LC-MS/MS analysis; assay type: ADME, organism-based; parameters: route intravenous, dose 2 mg/kg; conditions: in vivo
Method in brief: (§1)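 Healthy Balb/c mice dosed i.v. or orally. Parameters come from non-compartmental analysis of compound concentration over time. […] Clearance is blood clearance (CL_b).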

[6] = Cmax in Balb/C mouse at 20 mg/kg, po by LC-MS/MS analysis; assay type: ADME, organism-based; parameters: route oral, dose 20 mg/kg; conditions: in vivo; method in brief: as §1
[7] = Tmax in Balb/C mouse at 20 mg/kg, po by LC-MS/MS analysis; assay type: ADME, organism-based; conditions: in vivo
Method in brief: (§2)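 Healthy Balb/c mice were given the compound i.v. or orally. Parameters come from non-compartmental analysis: AUC from 0 h to t_last, blood clearance, volume at steady state, terminal half-life, Tmax. Oral bioavailability F is derived from the i.v. and p.o. data.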

[8] = Terminal half life in Balb/C mouse at 2 mg/kg, iv by LC-MS/MS analysis; assay type: ADME, organism-based; conditions: in vivo, read-out: beta t1/2 (converted); method in brief: as §2
[9] = Terminal half life in Balb/C mouse at 20 mg/kg, po by LC-MS/MS analysis; assay type: ADME, organism-based; conditions: in vivo, read-out: beta t1/2 (converted); method in brief: as §2
[10] = Clearance in Balb/C mouse blood at 2 mg/kg, iv by LC-MS/MS analysis; assay type: ADME, organism-based; conditions: whole blood; method in brief: as §1
[11] = Volume of distribution at steady state in Balb/C mouse at 2 mg/kg, iv by LC-MS/MS analysis; assay type: ADME, organism-based; conditions: in vivo, read-out: Vdss; method in brief: as §2
[12] = AUC (0 to t) in Balb/C mouse at 2 mg/kg, iv by LC-MS/MS analysis; assay type: ADME, organism-based; parameters: dose 2 mg/kg; conditions: in vivo; method in brief: as §1
[13] = AUC (0 to t) in Balb/C mouse at 20 mg/kg, po by LC-MS/MS analysis; assay type: ADME, organism-based; parameters: dose 20 mg/kg; conditions: in vivo; method in brief: as §1
[14] = Oral bioavailability in Balb/C mouse at 20 mg/kg by LC-MS/MS analysis; assay type: ADME, organism-based; conditions: in vivo; method in brief: as §2
[15] = Ratio of unbound average drug concentration in Balb/c mouse at 20 mg/kg, po measured at 24 hrs to IC50 for antiplasmodial activity against multidrug-sensitive Plasmodium falciparum NF54 asexual blood stage assessed as reduction in parasite growth after 72 hrs by LDH assay; assay type: organism-based; conditions: in vivo
[16] = Selectivity index, ratio of CC50 for cytotoxicity against CHO cells assessed as reduction in cell viability to IC50 for antiplasmodial activity against multidrug-sensitive Plasmodium falciparum NF54 assessed as reduction in parasite growth; assay type: toxicity, cell-based; conditions: hamster, read-out: Ratio CC50/IC50
[17] = Apparent intrinsic clearance in mouse liver microsomes at 0.1 uM in presence of NADPH by LC-MS/MS analysis; assay type: ADME, Microsome
Method in brief: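 Compound was incubated with mouse liver microsomes for 30 min. Apparent intrinsic clearance (CL_int,app) is reported in μL/min/mg.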

[18] = Intrinsic clearance in Balb/c mouse at 20 mg/kg, po by LC-MS/MS analysis; assay type: ADME, organism-based; conditions: in vivo
[19] = Dissociation constant, pKa of compound; assay type: physicochemical
Hemozoin = assay: Inhibition of beta-hematin formation assessed as reduction in hemozoin formation incubated for 5 hrs by NP40 detergent-mediated assay
Method in brief: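 Synthetic hemozoin (β-hematin) formation is driven by the detergent Nonidet P-40. Pyridine is then added to detect unreacted hematin. IC50 is derived from this read-out.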

Plasmodium berghei = assay: Antiplasmodial activity against luciferase-expressing Plasmodium berghei sporozoites liver stage infected in human HepG2 cells expressing GFP-CD81 fusion protein incubated for 48 hrs by luciferase reporter gene based bioluminescence assay; assay type: functional, organism-based; conditions: HepG2, 48 h
Method in brief: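 Liver-stage activity was measured in vitro with rodent P. berghei sporozoites. Values are the mean of 3 technical replicates from the luciferase assay; individual values varied less than 2×.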

Plasmodium falciparum [20] = assay: Antiplasmodial activity against early stage (I to III) Plasmodium falciparum NF54 gametocytes incubated for 48 hrs under hypoxia condition by luciferase reporter gene assay; assay type: functional, organism-based; conditions: NF54, 48 h
Plasmodium falciparum [21] = assay: Antiplasmodial activity against late stage (IV/V) Plasmodium falciparum NF54 gametocytes at 5 uM incubated for 48 hrs under hypoxia condition by luciferase reporter gene assay relative to control; assay type: functional

Row | SMILES | IC50 (Plasmodium falciparum [1]) | IC50 (Plasmodium falciparum [2]) | solubility thermodynamic at 20 h [3] | CC50 (CHO) | IC50 [4] | selectivity ratio [16] | further results
1 | CN1CCN(C2CCN(c3nccc4[nH]c(-c5cc(F)cc(F)c5)nc34)CC2)CC1 | 50 nM | 170 nM | 200 µM (≈ 82.5 µg/mL) | 30000 nM | > 30000 nM |  | Cmax [5]: 300 nM; Cmax [6]: 1500 nM; Tmax [7]: 1.5 h; half-life [8]: 12.6 h; half-life [9]: 9.8 h; clearance [10]: 34.8 mL/min/kg; Vd [11]: 30 L/kg; AUCt [12]: 1.95 µM·h; AUCt [13]: 11.8 µM·h; bioavailability [14]: 61%; Ratio [15]: 2.5
2 | Cn1ccnc1N1CCN(CC2CCN(c3nccc4[nH]c(-c5cc(F)cc(F)c5)nc34)CC2)CC1 | 29 nM | 53 nM | 135 µM (≈ 66.5 µg/mL) | 33000 nM |  | 1140 | Cmax [5]: 1600 nM; Cmax [6]: 1700 nM; Tmax [7]: 2.3 h; half-life [8]: 12.2 h; half-life [9]: 9.2 h; clearance [10]: 9 mL/min/kg; Vd [11]: 6 L/kg; AUCt [12]: 7.88 µM·h; AUCt [13]: 19 µM·h; bioavailability [14]: 24%; Ratio [15]: 1.5
3 | CN1CCC(N2CCN(c3nccc4[nH]c(-c5ccc(F)c(F)c5)nc34)CC(F)(F)C2)CC1 | 59 nM | 160 nM | 180 µM (≈ 83.2 µg/mL) | 33000 nM |  |  | CLH [17]: 33 µL/min/mg
4 | CN1CCC(N2CCN(c3nccc4[nH]c(-c5ccc(F)c(F)c5)nc34)CC2)CC1 | 71 nM | 260 nM | 200 µM (≈ 82.5 µg/mL) | 33000 nM |  | 460 | Cmax [5]: 1700 nM; Cmax [6]: 1100 nM; Tmax [7]: 2.3 h; half-life [8]: 8.2 h; half-life [9]: 10.8 h; clearance [10]: 11.4 mL/min/kg; Vd [11]: 4.3 L/kg; AUCt [12]: 6.77 µM·h; AUCt [13]: 6.63 µM·h; bioavailability [14]: 11%; Ratio [15]: 0.9; CL [18]: 54 mL/min/kg
5 | CN1CCN(CC2CCN(c3nccc4[nH]c(-c5cccc(OC(F)(F)F)c5)nc34)CC2)CC1 | < 20 nM | 12 nM | 200 µM (≈ 94.9 µg/mL) | 950 nM |  | 47 | 
6 | Fc1cc(F)cc(-c2cc3c(N4CCC(N5CCOCC5)CC4)nccc3[nH]2)c1 |  |  |  |  |  |  | pKa [19]: 8.2
7 | CN1CCN(C2CCN(c3nccc4[nH]c(-c5ccc(F)c(F)c5)nc34)CC2)CC1 | 46 nM | 220 nM | 130 µM (≈ 53.6 µg/mL) | 5000 nM |  | 110 | 
8 | CN1CCN(CC2CCN(c3nc(C#N)cc4[nH]c(-c5cc(F)cc(F)c5)nc34)CC2)CC1 | 77 nM | 49 nM | < 5 µM |  |  |  | IC50 (Hemozoin): 8500 nM
9 | Fc1cc(F)cc(-c2nc3c(N4CCC(CN5CCN(CC(F)(F)F)CC5)CC4)nccc3[nH]2)c1 | 75 nM | 160 nM | 180 µM (≈ 89 µg/mL) | 40000 nM | ≤ 3000 nM |  | 
10 | Fc1ccc(-c2nc3c(N4CCCN(CC5CC5)CC4)nccc3[nH]2)cc1F | 20 nM | 77 nM | 200 µM (≈ 76.7 µg/mL) |  |  | 850 | IC50 (Plasmodium berghei): 17000 nM; IC50 (Plasmodium falciparum [20]): 5300 nM; inhibition at 5 µM (Plasmodium falciparum [21]): 48%
11 | CN1CCCN(c2nccc3[nH]c(-c4ccc(F)c(F)c4)nc23)CC1 | 61 nM | 100 nM | 170 µM (≈ 58.4 µg/mL) | 14000 nM | 400 nM |  | CLH [17]: 145 µL/min/mg
12 | Cc1cc2[nH]c(-c3cc(F)cc(F)c3)nc2c(N2CCC(CN3CCN(C)CC3)CC2)n1 | 12 nM | 21 nM | 200 µM (≈ 88.1 µg/mL) | 1900 nM | > 30000 nM | 160 | IC50 (Hemozoin): 15000 nM
